# Experiments:
# [1] = Inhibition of baker's yeast alpha-glucosidase using p-nitrophenyl-alpha-D-glucopyranoside as substrate incubated with enzyme for 10 mins prior to substrate challenge for 15 mins by microplate reader analysis; set-up: species or system Saccharomyces cerevisiae
# Procedure, shortened: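 Run in 96-well format, read as absorbance at 405 nm. Control used phosphate buffer in place of sample; blank used phosphate buffer in place of α-glucosidase. Inhibition (%) = [(ODcontrol − ODcontrol blank) − (ODtest − ODtest blank)]/(ODcontrol − ODcontrol blank) × 100. Acarbose served as positive control. Means of three independent experiments, each in triplicate.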
# A549 = assay: Cytotoxicity against human A549 cells after 72 hrs by MTT assay; assay type: functional, cell-based; conditions: A549, 72 h
# Procedure, shortened: (§1)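 MTT read-out of cell viability in A549 (human lung adenocarcinoma) and HeLa (cervical cancer) cells. Values are means of three independent experiments, each run in triplicate.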
# HeLa = assay: Cytotoxicity against human HeLa cells after 72 hrs by MTT assay; assay type: functional, cell-based; procedure, shortened: as §1
Compound,IC50 [1],IC50 (A549),IC50 (HeLa)
C/C(=C\Cc1c(O)cc2c(c1O)CNC2=O)CC/C=C(\C)C(=O)O,> 200 µM,> 100 µM,> 100 µM
C/C(=C\Cc1c(O)cc2c(c1O)CN([C@H](C(=O)O)C(C)C)C2=O)CC/C=C(\C)C(=O)O,12.8 µM,> 100 µM,> 100 µM
CC[C@H](C)[C@@H](C(=O)O)N1Cc2c(cc(O)c(C/C=C(\C)CC/C=C(\C)C(=O)O)c2O)C1=O,39.6 µM,> 100 µM,> 100 µM
COC(=O)CC/C(C)=C/Cc1c(O)cc2c(c1O)CN(CCO)C2=O,97.8 µM,> 100 µM,> 100 µM
COC(=O)C/C=C(\C)CCc1c(O)cc2c(c1O)CN([C@@H](Cc1ccccc1)C(=O)OC)C2=O,19.8 µM,> 100 µM,> 100 µM
CC[C@H](C)[C@@H](C(=O)O)N1Cc2ccccc2C1=O,> 200 µM,> 100 µM,> 100 µM
CC(C)[C@@H](C(=O)O)N1Cc2ccccc2C1=O,> 200 µM,89.7 µM,> 100 µM
CC(C)[C@H](C(=O)O)N1Cc2ccccc2C1=O,> 200 µM,41.5 µM,> 100 µM
O=C(O)[C@H](Cc1ccccc1)N1Cc2ccccc2C1=O,> 200 µM,> 100 µM,> 100 µM

# Continued, in another order:
IC50 [1],Compound,IC50 (A549),IC50 (HeLa)
24.2 µM,C/C(=C\Cc1c(O)cc2c(c1O)CN(CCO)C2=O)CC/C=C(\C)C(=O)O,> 100 µM,> 100 µM
145 µM,COC(=O)CC/C(C)=C/Cc1c(O)cc2c(c1O)CNC2=O,> 100 µM,> 100 µM
10.3 µM,COC(=O)C/C=C(\C)CCc1c(O)cc2c(c1O)CNC2=O,> 100 µM,> 100 µM
18.6 µM,COC(=O)C/C=C(\C)CCc1c(O)cc2c(c1O)CN(CCO)C2=O,96.1 µM,> 100 µM
15.5 µM,COC(=O)CC/C(C)=C/Cc1c(O)cc2c(c1O)CN([C@@H](Cc1ccccc1)C(=O)OC)C2=O,89.7 µM,> 100 µM
5.3 µM,COc1cc2c(c(O)c1C/C=C(\C)CCC=C(C)C)CN(CCc1ccccc1)C2=O,49 µM,40.5 µM
> 200 µM,O=C(O)[C@@H](Cc1ccccc1)N1Cc2ccccc2C1=O,> 100 µM,> 100 µM
383 µM,C[C@H]1O[C@H](O[C@H]2[C@H](O)[C@@H](O)[C@@H](O[C@H]3[C@H](O)[C@@H](O)C(O)O[C@@H]3CO)O[C@@H]2CO)[C@H](O)[C@@H](O)[C@@H]1N[C@H]1C=C(CO)[C@@H](O)[C@H](O)[C@H]1O (some centres undefined) [ACARBOSE],,

# — ChEMBL document CHEMBL3392995, “Erinacerins C-L, isoindolin-1-ones with α-glucosidase inhibitory activity from cultures of the medicinal mushroom Hericium erinaceus” (J Nat Prod, 2015)
